Measured values: ChEMBL document CHEMBL3400013, “Synthesis and biological activity evaluation of hydrazone derivatives based on a Tröger's base skeleton” (Bioorg Med Chem, 2015)
The source made the active and inactive calls. The rule behind the calls is not given here.

Test system: CCRF-CEM
Experiment: Cytostatic activity against human CCRF-CEM cells after 72 hrs by MTT assay
Type: functional, cell-based
How it was run: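 Cells were seeded at 25,000–30,000 per well and pre-incubated for 24 h at 37°C in 5% CO2. Four-fold compound dilutions were added in duplicate and incubated for 72 h. MTT was added for 1–4 h, and formazan was dissolved in 10% aq SDS (pH 5.5) overnight at 37°C. OD was read at 540 nm. IC50 came from dose-response curves, mean ± SD of eight independent experiments.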

Row | SMILES | IC50
1 | O=C(NN=C(c1ccccn1)c1ccccn1)c1ccc2c3c(ccc2c1)N1Cc2c(ccc4cc(C(=O)NN=C(c5ccccn5)c5ccccn5)ccc24)N(C3)C1 | 910 nM

Test system: not listed separately
Experiment: Metal chelating activity of the compound assessed as formation of Co2+ complex by UV-vis spectrometry
Type: physicochemical

Row | SMILES | Activity
2 | O=C(NN=C(c1ccccn1)c1ccccn1)c1ccc2c3c(ccc2c1)N1Cc2c(ccc4cc(C(=O)NN=C(c5ccccn5)c5ccccn5)ccc24)N(C3)C1 | Active

Test system: Nucleic Acid
Experiment: Binding affinity to DNA (unknown origin) assessed as DNA intercalation by UV-visible spectrophotometry in presence of Fe3+
Type: nucleic-acid assay

Row | SMILES | Activity
3 | O=C(NN=C(c1ccccn1)c1ccccn1)c1ccc2c3c(ccc2c1)N1Cc2c(ccc4cc(C(=O)NN=C(c5ccccn5)c5ccccn5)ccc24)N(C3)C1 | Active

Test system: not listed separately
Experiment: Metal chelating activity of the compound assessed as formation of Fe2+ complex by UV-vis spectrometry
Type: physicochemical

Row | SMILES | Activity
4 | O=C(NN=C(c1ccccn1)c1ccccn1)c1ccc2c3c(ccc2c1)N1Cc2c(ccc4cc(C(=O)NN=C(c5ccccn5)c5ccccn5)ccc24)N(C3)C1 | Not Active

Test system: not listed separately
Experiment: Metal chelating activity of the compound assessed as formation of Ca2+ complex by UV-vis spectrometry
Type: physicochemical

Row | SMILES | Activity
5 | O=C(NN=C(c1ccccn1)c1ccccn1)c1ccc2c3c(ccc2c1)N1Cc2c(ccc4cc(C(=O)NN=C(c5ccccn5)c5ccccn5)ccc24)N(C3)C1 | Not Active

Test system: not listed separately
Experiment: Metal chelating activity of the compound assessed as formation of Cu2+ complex by UV-vis spectrometry
Type: physicochemical

Row | SMILES | Activity
6 | O=C(NN=C(c1ccccn1)c1ccccn1)c1ccc2c3c(ccc2c1)N1Cc2c(ccc4cc(C(=O)NN=C(c5ccccn5)c5ccccn5)ccc24)N(C3)C1 | Active

Test system: BJ
Experiment: Selectivity index, ratio of IC50 for human BJ cells to IC50 for human p53-/- HCT116 cells
Type: functional

Row | SMILES | Ratio IC50
7 | O=C(NN=C(c1ccccn1)c1ccccn1)c1ccc2c3c(ccc2c1)N1Cc2c(ccc4cc(C(=O)NN=C(c5ccccn5)c5ccccn5)ccc24)N(C3)C1 | 2

Test system: Candida tropicalis
Experiment: Antifungal activity against Candida tropicalis up to 200 uM after 24 to 48 hrs by broth microdilution method
Type: functional, organism-based

Row | SMILES | Activity
8 | O=C(NN=C(c1ccccn1)c1ccccn1)c1ccc2c3c(ccc2c1)N1Cc2c(ccc4cc(C(=O)NN=C(c5ccccn5)c5ccccn5)ccc24)N(C3)C1 | inactive

Test system: CCRF-CEM
Experiment: Cell cycle arrest in human CCRF-CEM cells assessed as accumulation at S phase at IC50 after 24 hrs by propidium iodide staining-based flow cytometry
Type: functional
How it was run: (§1)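 Cells were then fixed in 70% ethanol, washed in hypotonic citrate buffer, treated with RNase (50 µg/mL) and stained with propidium iodide. Flow cytometry used a 488 nm laser. Apoptosis was scored as the percentage of particles with propidium content below G0/G1.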

Row | SMILES | Activity
9 | O=C(NN=C(c1ccccn1)c1ccccn1)c1ccc2c3c(ccc2c1)N1Cc2c(ccc4cc(C(=O)NN=C(c5ccccn5)c5ccccn5)ccc24)N(C3)C1 | 61.24%

Test system: not listed separately
Experiment: Metal chelating activity of the compound assessed as formation of Cr3+ complex by UV-vis spectrometry
Type: physicochemical

Row | SMILES | Activity
10 | O=C(NN=C(c1ccccn1)c1ccccn1)c1ccc2c3c(ccc2c1)N1Cc2c(ccc4cc(C(=O)NN=C(c5ccccn5)c5ccccn5)ccc24)N(C3)C1 | Not Active

Test system: Pseudomonas aeruginosa
Experiment: Antimicrobial activity against multidrug-resistant Pseudomonas aeruginosa A/16575 up to 200 uM after 24 to 48 hrs by broth microdilution method
Type: functional, organism-based

Row | SMILES | Activity
11 | O=C(NN=C(c1ccccn1)c1ccccn1)c1ccc2c3c(ccc2c1)N1Cc2c(ccc4cc(C(=O)NN=C(c5ccccn5)c5ccccn5)ccc24)N(C3)C1 | inactive

Test system: Enterococcus faecalis
Experiment: Antimicrobial activity against Enterococcus faecalis CCM 4224 up to 200 uM after 24 to 48 hrs by broth microdilution method
Type: functional, organism-based

Row | SMILES | Activity
12 | O=C(NN=C(c1ccccn1)c1ccccn1)c1ccc2c3c(ccc2c1)N1Cc2c(ccc4cc(C(=O)NN=C(c5ccccn5)c5ccccn5)ccc24)N(C3)C1 | inactive

Test system: HCT-116
Experiment: Selectivity index, ratio of IC50 for human MRC5 cells to IC50 for human HCT116 cells
Type: functional

Row | SMILES | Ratio IC50
13 | O=C(NN=C(c1ccccn1)c1ccccn1)c1ccc2c3c(ccc2c1)N1Cc2c(ccc4cc(C(=O)NN=C(c5ccccn5)c5ccccn5)ccc24)N(C3)C1 | 3.4

Test system: CCRF-CEM
Experiment: Induction of apoptosis in human CCRF-CEM cells assessed as inhibition of RNA synthesis at IC50 after 24 hrs by propidium iodide/BrU staining by flow cytometry
Type: functional
Design: scale not given: the % may be the effect or the level left

Row | SMILES | Activity
14 | O=C(NN=C(c1ccccn1)c1ccccn1)c1ccc2c3c(ccc2c1)N1Cc2c(ccc4cc(C(=O)NN=C(c5ccccn5)c5ccccn5)ccc24)N(C3)C1 | 60.37%

Test system: Nucleic Acid
Experiment: Binding affinity to DNA (unknown origin) assessed as DNA intercalation by UV-visible spectrophotometry in presence of Ni2+
Type: nucleic-acid assay

Row | SMILES | Activity
15 | O=C(NN=C(c1ccccn1)c1ccccn1)c1ccc2c3c(ccc2c1)N1Cc2c(ccc4cc(C(=O)NN=C(c5ccccn5)c5ccccn5)ccc24)N(C3)C1 | Active

Test system: Nucleic Acid
Experiment: Binding affinity to DNA (unknown origin) assessed as DNA intercalation by UV-visible spectrophotometry in presence of Cu2+
Type: nucleic-acid assay

Row | SMILES | Activity
16 | O=C(NN=C(c1ccccn1)c1ccccn1)c1ccc2c3c(ccc2c1)N1Cc2c(ccc4cc(C(=O)NN=C(c5ccccn5)c5ccccn5)ccc24)N(C3)C1 | Active

Test system: A549
Experiment: Selectivity index, ratio of IC50 for human BJ cells to IC50 for human A549 cells
Type: functional

Row | SMILES | Ratio IC50
17 | O=C(NN=C(c1ccccn1)c1ccccn1)c1ccc2c3c(ccc2c1)N1Cc2c(ccc4cc(C(=O)NN=C(c5ccccn5)c5ccccn5)ccc24)N(C3)C1 | 0.8

Test system: Candida parapsilosis
Experiment: Antifungal activity against Candida parapsilosis up to 200 uM after 24 to 48 hrs by broth microdilution method
Type: functional, organism-based

Row | SMILES | Activity
18 | O=C(NN=C(c1ccccn1)c1ccccn1)c1ccc2c3c(ccc2c1)N1Cc2c(ccc4cc(C(=O)NN=C(c5ccccn5)c5ccccn5)ccc24)N(C3)C1 | inactive

Test system: Staphylococcus haemolyticus
Experiment: Antimicrobial activity against methicillin-resistant Staphylococcus haemolyticus A1/16568 up to 200 uM after 24 to 48 hrs by broth microdilution method
Type: functional, organism-based

Row | SMILES | Activity
19 | O=C(NN=C(c1ccccn1)c1ccccn1)c1ccc2c3c(ccc2c1)N1Cc2c(ccc4cc(C(=O)NN=C(c5ccccn5)c5ccccn5)ccc24)N(C3)C1 | inactive

Test system: not listed separately
Experiment: Metal chelating activity of the compound assessed as formation of Mg2+ complex by UV-vis spectrometry
Type: physicochemical

Row | SMILES | Activity
20 | O=C(NN=C(c1ccccn1)c1ccccn1)c1ccc2c3c(ccc2c1)N1Cc2c(ccc4cc(C(=O)NN=C(c5ccccn5)c5ccccn5)ccc24)N(C3)C1 | Not Active

Test system: Pseudomonas aeruginosa
Experiment: Antimicrobial activity against Pseudomonas aeruginosa CCM 395 up to 200 uM after 24 to 48 hrs by broth microdilution method
Type: functional, organism-based

Row | SMILES | Activity
21 | O=C(NN=C(c1ccccn1)c1ccccn1)c1ccc2c3c(ccc2c1)N1Cc2c(ccc4cc(C(=O)NN=C(c5ccccn5)c5ccccn5)ccc24)N(C3)C1 | inactive

Test system: CCRF-CEM
Experiment: Induction of apoptosis in human CCRF-CEM cells assessed as apoptotic cells at IC50 after 24 hrs by propidium iodide staining-based flow cytometry
Type: functional
How it was run: as §1

Row | SMILES | Activity
22 | O=C(NN=C(c1ccccn1)c1ccccn1)c1ccc2c3c(ccc2c1)N1Cc2c(ccc4cc(C(=O)NN=C(c5ccccn5)c5ccccn5)ccc24)N(C3)C1 | 12.04%
